Data as given in ChEMBL document CHEMBL1148788 (J Med Chem, 2007).
“And” between values parts separate entries of the source, which are not always exact repeats. Identical values can stand only once. The source made the active and inactive calls. The rule behind the calls is not given here.

How the values were obtained:
cells = format: functional, cell-based; conditions: Homo sapiens, HEK293
[1] = molecular target: T1, Neuronal acetylcholine receptor subunit alpha-7 (Homo sapiens, UniProt P36544); test: Displacement of [3H]methyllycaconitine from alpha7 nAChR in tsA201 cells co-expressed with Ric3; format: cell-based
Target sequence in this assay (P36544 whole entry): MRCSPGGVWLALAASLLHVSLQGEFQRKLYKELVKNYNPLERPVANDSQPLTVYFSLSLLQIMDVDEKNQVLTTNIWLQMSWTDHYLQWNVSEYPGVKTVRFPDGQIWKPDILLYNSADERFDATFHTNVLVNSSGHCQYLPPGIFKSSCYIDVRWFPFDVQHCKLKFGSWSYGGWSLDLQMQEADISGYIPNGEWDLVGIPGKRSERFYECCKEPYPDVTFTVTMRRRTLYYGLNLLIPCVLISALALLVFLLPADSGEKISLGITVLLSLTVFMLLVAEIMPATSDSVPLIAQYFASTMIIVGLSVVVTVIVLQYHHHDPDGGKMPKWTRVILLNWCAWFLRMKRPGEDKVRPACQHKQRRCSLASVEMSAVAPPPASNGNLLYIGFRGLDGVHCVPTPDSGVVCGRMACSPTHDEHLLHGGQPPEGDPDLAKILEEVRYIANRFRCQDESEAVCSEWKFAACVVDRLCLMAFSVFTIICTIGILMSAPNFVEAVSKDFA

[2] = molecular target: T2, Neuronal acetylcholine receptor; alpha3/beta4 (Rattus norvegicus, UniProt P04757+P12392); test: Displacement of [3H]epibatidine from recombinant rat alpha-3-beta-4 nAChr in HEK293 cell line; format: cell-based
[3] = Displacement of [3H]methyllycaconitine from chimeric alpha7nAChR K145A mutant/5HT3A receptor in tsA201 cells; format: cell-based, Homo sapiens
Outline: (§1)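 tsA-201 cells transiently transfected with 4 µg WT or mutant α7/5-HT3A chimera and assayed 2 days later. Membranes washed twice at 50000g in 50 mM Tris-HCl pH 7.2. Incubated with 0.5 nM [3H]MLA and compound for 2.5 h at room temperature with shaking; nonspecific binding with 5 mM (S)-nicotine. PEI-soaked GF/C filtration, scintillation counting. Ki derived; duplicate, 3–7 experiments.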

[4] = molecular target: T1, Neuronal acetylcholine receptor subunit alpha-7; test: Displacement of [3H]methyllycaconitine from chimeric alpha7nAChR/5HT3A in tsA201 cells; format: cell-based
Target sequence in this assay (P36544 23-502 limits assumed): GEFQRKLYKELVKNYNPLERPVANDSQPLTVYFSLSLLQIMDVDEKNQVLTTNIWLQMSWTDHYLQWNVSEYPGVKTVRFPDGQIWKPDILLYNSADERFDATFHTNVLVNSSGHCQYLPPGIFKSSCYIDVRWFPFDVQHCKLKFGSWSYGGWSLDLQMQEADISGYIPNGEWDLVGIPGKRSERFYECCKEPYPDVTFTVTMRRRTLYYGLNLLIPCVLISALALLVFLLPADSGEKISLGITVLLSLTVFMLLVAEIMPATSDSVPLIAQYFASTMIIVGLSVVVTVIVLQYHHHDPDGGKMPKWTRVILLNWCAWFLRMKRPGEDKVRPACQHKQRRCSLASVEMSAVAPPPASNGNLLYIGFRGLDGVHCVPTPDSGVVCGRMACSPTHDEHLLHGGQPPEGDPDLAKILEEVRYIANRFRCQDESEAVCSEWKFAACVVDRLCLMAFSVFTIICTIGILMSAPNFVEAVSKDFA

[5] = Antagonist activity at human alpha7nAChR Y93A mutant co-expressed with human Ric3 in tsA201 cells by FMP assay; format: functional, cell-based
[6] = molecular target: Neuronal acetylcholine receptor; alpha4/beta4 (Rattus norvegicus, UniProt P09483+P12392); test: Displacement of [3H]epibatidine from recombinant rat alpha-4-beta-4 nAChr in HEK293 cell line; format: cell-based
[7] = Displacement of [3H]methyllycaconitine from chimeric alpha-7nAChR S150A mutant/5HT3A receptor in tsA201 cells; format: cell-based, Homo sapiens
Outline: as §1

[8] = Displacement of [3H]methyllycaconitine from chimeric alpha-7nAChR N107A mutant/5HT3A receptor in tsA201 cells; format: cell-based, Homo sapiens
Outline: as §1

[9] = Displacement of [3H]methyllycaconitine from chimeric alpha-7nAChR W55A mutant /5HT3A receptor in tsA201 cells; format: cell-based, Homo sapiens
Outline: as §1

[10] = molecular target: T1, Neuronal acetylcholine receptor subunit alpha-7
Target sequence in this assay (P36544 whole entry): as the sequence (P36544 whole entry) above

[11] = Displacement of [3H]methyllycaconitine from chimeric alpha7nAChR R79A mutant/5HT3A receptor R79A mutant in tsA201 cells; format: cell-based, Homo sapiens
Outline: as §1

tsA201 [12] = test: Displacement of [3H]methyllycaconitine from chimeric alpha-7nAChR Y93A mutant/5HT3A receptor in tsA201 cells; format: cell-based; conditions: Homo sapiens
Outline: as §1

[13] = Displacement of [3H]methyllycaconitine from chimeric alpha-7nAChR Y168A mutant/5HT3A receptor in tsA201 cells; format: cell-based, Homo sapiens
Outline: as §1

tsA201 [14] = test: Displacement of [3H]methyllycaconitine from chimeric alpha-7nAChR Y188A mutant/5-HT3A receptor in tsA201 cells; format: cell-based; conditions: Homo sapiens
Outline: as §1

[15] = molecular target: T3, Glycine receptor subunit alpha-1 (Homo sapiens, UniProt P23415); test: Antagonist activity at human glycine alpha-1 receptor in HEK293 cells by FMP assay; format: functional, cell-based
T3 sequence (P23415 whole entry): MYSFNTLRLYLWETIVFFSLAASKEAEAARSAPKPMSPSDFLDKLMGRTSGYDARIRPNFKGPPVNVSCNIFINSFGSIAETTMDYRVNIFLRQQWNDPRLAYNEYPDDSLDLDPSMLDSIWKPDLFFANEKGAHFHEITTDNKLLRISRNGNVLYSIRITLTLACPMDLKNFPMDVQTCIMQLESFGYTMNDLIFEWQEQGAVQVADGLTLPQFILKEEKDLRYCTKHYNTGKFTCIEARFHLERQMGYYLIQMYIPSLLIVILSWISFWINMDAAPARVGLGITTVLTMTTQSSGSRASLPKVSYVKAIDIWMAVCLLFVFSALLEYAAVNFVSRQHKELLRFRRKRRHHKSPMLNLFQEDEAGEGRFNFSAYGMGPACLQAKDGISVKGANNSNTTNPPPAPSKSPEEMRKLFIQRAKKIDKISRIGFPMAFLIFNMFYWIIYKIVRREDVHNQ

[16] = molecular target: T2, Neuronal acetylcholine receptor; alpha3/beta4; test: Antagonist activity at rat alpha3beta4 nAChR expressed in HEK293 cells by FMP assay; format: functional, cell-based, Homo sapiens; conditions: read-out: IC50
[17] = molecular target: T4, 5-hydroxytryptamine receptor 3A (Homo sapiens, UniProt P46098); test: Antagonist activity at human 5HT3A receptor expressed in HEK293 cells by FMP assay; format: functional, cell-based; conditions: read-out: IC50
T4 sequence (P46098 whole entry): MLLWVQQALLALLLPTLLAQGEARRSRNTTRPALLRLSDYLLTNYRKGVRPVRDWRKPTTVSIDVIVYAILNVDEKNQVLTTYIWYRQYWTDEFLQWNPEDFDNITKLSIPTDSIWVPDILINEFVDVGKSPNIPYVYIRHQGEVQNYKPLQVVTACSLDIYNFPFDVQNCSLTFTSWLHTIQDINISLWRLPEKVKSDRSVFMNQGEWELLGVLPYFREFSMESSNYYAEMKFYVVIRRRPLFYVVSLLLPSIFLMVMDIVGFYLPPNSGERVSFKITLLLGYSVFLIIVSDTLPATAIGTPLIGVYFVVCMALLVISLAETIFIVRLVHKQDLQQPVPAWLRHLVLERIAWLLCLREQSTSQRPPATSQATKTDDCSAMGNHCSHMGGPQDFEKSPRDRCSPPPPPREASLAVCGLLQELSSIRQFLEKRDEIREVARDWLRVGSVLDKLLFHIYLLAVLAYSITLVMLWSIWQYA

[18] = Displacement of [3H]methyllycaconitine from chimeric alpha7nAChR W55Y mutant/5HT3A receptor in tsA201 cells; format: cell-based, Homo sapiens
Outline: as §1

[19] = Antagonist activity at human alpha-7 nAChR Y195A mutant coexpressed with human Ric3 in tsA201 cells by FMP assay; format: functional, cell-based
[20] = Antagonist activity at human alpha7 nAChR W149Y mutant co-expressed with human Ric3 in tsA201 cells by FMP assay; format: functional, cell-based
[21] = molecular target: Neuronal acetylcholine receptor; alpha4/beta2 (Rattus norvegicus, UniProt P09483+P12390); test: Displacement of [3H]epibatidine from rat recombinant alpha-4-beta-2 nAChR in HEK293 cell line; format: cell-based
tsA201 [22] = test: Displacement of [3H]methyllycaconitine from chimeric alpha-7nAChR W149Y mutant/5HT3A receptor W149Y mutant in tsA201 cells; format: cell-based; conditions: Homo sapiens
Outline: as §1

[23] = molecular target: T4, 5-hydroxytryptamine receptor 3A; test: Displacement of [3H]GR65630 from human 5HT3A receptor in HEK293 cells; format: cell-based
[24] = Displacement of [3H]methyllycaconitine from chimeric alpha-7nAChR S148A mutant /5HT3A receptor in tsA201 cells; format: cell-based, Homo sapiens
Outline: as §1

[25] = Displacement of [3H]methyllycaconitine from chimeric alpha7nAChR Y195A mutant/5HT3A receptor in tsA201 cells; format: cell-based, Homo sapiens
Outline: as §1

[26] = molecular target: T1, Neuronal acetylcholine receptor subunit alpha-7; test: Antagonist activity at human alpha-7 nAChR in tsA201 cells coexpressed with Ric3 by FMP assay; format: functional, cell-based
Target sequence in this assay (P36544 whole entry): as the sequence (P36544 whole entry) above

[27] = Displacement of [3H]methyllycaconitine from chimeric alpha-7nAChR K145R mutant /5HT3A receptor in tsA201 cells; format: cell-based, Homo sapiens
Outline: as §1

[28] = molecular target: T1, Neuronal acetylcholine receptor subunit alpha-7; test: Displacement of [3H]methyllycaconitine from human alpha-7 in tsA201 cells coexpressed with 5HT3A receptor; format: cell-based
Target sequence in this assay (P36544 whole entry): as the sequence (P36544 whole entry) above

tsA201 [29] = test: Displacement of [3H]methyllycaconitine from chimeric alpha-7nAChR W149A mutant/5HT3A receptor in tsA201 cells; format: cell-based; conditions: Homo sapiens
Outline: as §1

tsA201 [30] = test: Displacement of [3H]methyllycaconitine from chimeric alpha-7nAChR W55A/Y195A mutant /5HT3A receptor in tsA201 cells; format: cell-based; conditions: Homo sapiens
Outline: as §1

[31] = Antagonist activity at human alpha-7 nAChR Y188A mutant coexpressed with human Ric3 in tsA201 cells by FMP assay; format: functional, cell-based
[32] = Displacement of [3H]methyllycaconitine from chimeric alpha-7nAChR D197A mutant/5HT3A receptor in tsA201 cells; format: cell-based, Homo sapiens
Outline: as §1

[33] = Displacement of [3H]methyllycaconitine from chimeric alpha-7nAChR Y195F mutant/5HT3A receptor in tsA201 cells; format: cell-based, Homo sapiens
Outline: as §1

Chain of Neuronal acetylcholine receptor; alpha4/beta4 (P09483 whole entry): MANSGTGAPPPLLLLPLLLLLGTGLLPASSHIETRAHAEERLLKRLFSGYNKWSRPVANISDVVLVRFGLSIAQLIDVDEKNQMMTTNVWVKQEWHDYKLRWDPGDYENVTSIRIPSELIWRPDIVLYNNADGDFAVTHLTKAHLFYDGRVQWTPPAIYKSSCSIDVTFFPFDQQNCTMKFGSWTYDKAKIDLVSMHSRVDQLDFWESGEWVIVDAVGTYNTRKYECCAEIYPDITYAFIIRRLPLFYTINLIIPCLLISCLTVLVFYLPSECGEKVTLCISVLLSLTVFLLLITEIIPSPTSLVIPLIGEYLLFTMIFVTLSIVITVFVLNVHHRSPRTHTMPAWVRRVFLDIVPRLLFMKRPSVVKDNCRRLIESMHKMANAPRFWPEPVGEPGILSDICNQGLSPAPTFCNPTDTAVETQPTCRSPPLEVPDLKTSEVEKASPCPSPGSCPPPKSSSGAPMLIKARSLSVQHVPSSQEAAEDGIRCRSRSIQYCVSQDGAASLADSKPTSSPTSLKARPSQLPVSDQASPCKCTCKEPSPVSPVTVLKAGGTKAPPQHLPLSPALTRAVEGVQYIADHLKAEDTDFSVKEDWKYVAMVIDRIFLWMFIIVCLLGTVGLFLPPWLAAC
Chain of Neuronal acetylcholine receptor; alpha4/beta4 (P12392 whole entry): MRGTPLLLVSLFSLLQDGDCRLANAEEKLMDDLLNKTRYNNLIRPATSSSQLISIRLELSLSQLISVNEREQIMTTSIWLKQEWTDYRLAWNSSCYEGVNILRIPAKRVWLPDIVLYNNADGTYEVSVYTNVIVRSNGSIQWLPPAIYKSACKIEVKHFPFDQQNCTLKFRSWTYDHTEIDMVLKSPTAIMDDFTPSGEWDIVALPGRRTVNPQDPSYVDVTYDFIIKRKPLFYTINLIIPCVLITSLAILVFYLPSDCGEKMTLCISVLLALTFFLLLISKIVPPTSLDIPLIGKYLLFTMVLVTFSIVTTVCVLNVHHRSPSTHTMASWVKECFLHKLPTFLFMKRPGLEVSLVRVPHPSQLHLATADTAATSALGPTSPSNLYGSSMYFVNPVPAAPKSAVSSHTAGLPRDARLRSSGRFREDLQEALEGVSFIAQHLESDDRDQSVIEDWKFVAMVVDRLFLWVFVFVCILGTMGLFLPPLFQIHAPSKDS
Chain of Neuronal acetylcholine receptor; alpha4/beta2 (P09483 whole entry): as the sequence (P09483 whole entry) above
Chain of Neuronal acetylcholine receptor; alpha4/beta2 (P12390 whole entry): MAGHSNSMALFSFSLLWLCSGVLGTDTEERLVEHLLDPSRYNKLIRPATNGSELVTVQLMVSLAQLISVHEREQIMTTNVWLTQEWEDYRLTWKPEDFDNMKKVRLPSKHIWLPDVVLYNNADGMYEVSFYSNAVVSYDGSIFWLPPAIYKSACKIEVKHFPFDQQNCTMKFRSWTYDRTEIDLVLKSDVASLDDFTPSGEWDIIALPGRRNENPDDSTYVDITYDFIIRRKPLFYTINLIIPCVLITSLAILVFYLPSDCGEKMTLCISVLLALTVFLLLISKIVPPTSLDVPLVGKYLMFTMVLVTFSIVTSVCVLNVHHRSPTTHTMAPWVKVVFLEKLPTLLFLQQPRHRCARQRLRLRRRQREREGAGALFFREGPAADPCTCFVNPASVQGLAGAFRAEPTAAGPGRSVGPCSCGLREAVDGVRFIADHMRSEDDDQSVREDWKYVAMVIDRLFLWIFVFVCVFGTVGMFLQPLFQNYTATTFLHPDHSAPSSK
T2 sequence (P04757 whole entry): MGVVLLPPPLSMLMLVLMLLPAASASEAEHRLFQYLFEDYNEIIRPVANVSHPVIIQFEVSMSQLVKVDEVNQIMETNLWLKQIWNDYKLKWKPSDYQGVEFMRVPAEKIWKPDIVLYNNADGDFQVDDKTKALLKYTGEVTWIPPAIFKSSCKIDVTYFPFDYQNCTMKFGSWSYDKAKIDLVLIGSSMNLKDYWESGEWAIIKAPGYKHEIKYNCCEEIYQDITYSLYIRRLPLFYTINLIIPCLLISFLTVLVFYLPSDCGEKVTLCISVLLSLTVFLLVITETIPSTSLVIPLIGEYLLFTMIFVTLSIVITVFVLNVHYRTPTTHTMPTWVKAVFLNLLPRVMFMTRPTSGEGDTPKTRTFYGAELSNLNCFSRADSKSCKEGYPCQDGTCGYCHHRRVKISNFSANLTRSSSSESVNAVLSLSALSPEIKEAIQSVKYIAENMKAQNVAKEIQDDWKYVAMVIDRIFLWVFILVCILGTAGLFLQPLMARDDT
T2 sequence (P12392 whole entry): as the sequence (P12392 whole entry) above

Structure (SMILES): C[N+]12CC[C@@H]3[C@@H]4[C@@H]5[C@@H](OCC=C(C1)[C@@H]5C[C@@H]32)N1c2ccccc2[C@@]23CC[N+]5(C)CC6=CCO[C@H]([C@@H]([C@H]12)[C@H]6C[C@@H]35)N4c1ccccc1.[I-].[I-] (stereo partly drawn)
- IC50 (cells; read-out: IC50): > 100 µM
- IC50 (cells; read-out: pIC50 (converted)): > 100 µM
- Ki ([1]; read-out: Ki): 0.21 µM
- Ki ([1]; read-out: pKi (converted)): 0.2 µM
- Ki [2]: 30 µM
- Ki [3]: 0.25 µM
- pKi [3]: 6.6
- Ki [4]: 0.33 µM
- pKi [4]: 6.48
- IC50 ([5]; read-out: IC50): 1.3 µM
- IC50 ([5]; read-out: pIC50 (converted)): 1.32 µM
- Ki [6]: > 100 µM
- pKi ([6]; hek293): < 4
- Ki [7]: 0.5 µM
- pKi [7]: 6.3
- Ki [8]: 0.33 µM
- pKi [8]: 6.48
- Ki [9]: 0.85 µM
- pKi [9]: 6.07
- IC50 [10]: 1.5 µM and 1.51 µM
- Ki [11]: 0.66 µM
- pKi [11]: 6.18
- Activity (tsA201 [12]): inactive
- Ki [13]: 0.31 µM
- pKi [13]: 6.51
- Activity (tsA201 [14]): inactive
- IC50 [15]: > 100 µM
- pIC50 ([15]; hek293): < 4
- IC50 [16]: 30 µM
- IC50 [17]: 30 µM
- Ki [18]: 0.3 µM
- pKi [18]: 6.53
- IC50 ([19]; read-out: IC50): 7.1 µM
- IC50 ([19]; read-out: pIC50 (converted)): 7.08 µM
- IC50 ([20]; read-out: IC50): 2.7 µM
- IC50 ([20]; read-out: pIC50 (converted)): 2.69 µM
- pKi ([21]; hek293): < 4
- Ki ([21]; read-out: Ki): > 100 µM
- Activity (tsA201 [22]): inactive
- Ki [23]: 11 µM
- Ki [24]: 0.79 µM
- pKi [24]: 6.1
- Ki [25]: 2.9 µM
- pKi [25]: 5.54
- IC50 ([26]; read-out: IC50): 1.5 µM
- IC50 ([26]; read-out: pIC50 (converted)): 1.48 µM
- Ki [27]: 0.43 µM
- pKi [27]: 6.37
- Ki ([28]; read-out: Ki): 0.3 µM
- Ki ([28]; read-out: pKi (converted)): 0.316 µM
- Activity (tsA201 [29]): inactive
- Activity (tsA201 [30]): inactive
- IC50 ([31]; read-out: IC50): 2.5 µM
- IC50 ([31]; read-out: pIC50 (converted)): 2.45 µM
- Ki [32]: 0.55 µM
- pKi [32]: 6.26
- Ki [33]: 0.39 µM
- pKi [33]: 6.41
